The values below come from article PMC3824626 (Bioorganic & medicinal chemistry letters, 2013).

Each structure is given as a SMILES string. Entries after “also recorded” stand apart in the source; their conditions may differ.

One data set concerns the target BLM helicase (Homo sapiens, UniProt P54132). Put plainly: gel-based BLM DNA unwinding assay. The class given is biochemical. Particulars: for IC50 (BLM): gel-based BLM DNA unwinding assay.
Data set [1] can be described thus: kinetic aqueous solubility. The class given is physicochemical. Particulars: aqueous/DMSO solubility compared with other analogs. In short, it runs like this: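 Kinetic aqueous solubility in PBS buffer, pH 7.4. It was measured by chemiluminescent nitrogen detection (CLND) at an outside laboratory and in-house by UV-Vis detection.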
In another data set the target is BLM ATPase activity (Homo sapiens, UniProt P54132). Put plainly: BLM ATPase kinetic analysis. The format is biochemical. Put shortly: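 Michaelis–Menten analysis of BLM ATPase activity with and without test compound, replotted as a Lineweaver–Burk double-reciprocal plot. Each point is the mean ± SD of quadruplicate determinations, and the data shown represent three independent experiments.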
BLM ATPase activity, sequence (P54132 whole entry): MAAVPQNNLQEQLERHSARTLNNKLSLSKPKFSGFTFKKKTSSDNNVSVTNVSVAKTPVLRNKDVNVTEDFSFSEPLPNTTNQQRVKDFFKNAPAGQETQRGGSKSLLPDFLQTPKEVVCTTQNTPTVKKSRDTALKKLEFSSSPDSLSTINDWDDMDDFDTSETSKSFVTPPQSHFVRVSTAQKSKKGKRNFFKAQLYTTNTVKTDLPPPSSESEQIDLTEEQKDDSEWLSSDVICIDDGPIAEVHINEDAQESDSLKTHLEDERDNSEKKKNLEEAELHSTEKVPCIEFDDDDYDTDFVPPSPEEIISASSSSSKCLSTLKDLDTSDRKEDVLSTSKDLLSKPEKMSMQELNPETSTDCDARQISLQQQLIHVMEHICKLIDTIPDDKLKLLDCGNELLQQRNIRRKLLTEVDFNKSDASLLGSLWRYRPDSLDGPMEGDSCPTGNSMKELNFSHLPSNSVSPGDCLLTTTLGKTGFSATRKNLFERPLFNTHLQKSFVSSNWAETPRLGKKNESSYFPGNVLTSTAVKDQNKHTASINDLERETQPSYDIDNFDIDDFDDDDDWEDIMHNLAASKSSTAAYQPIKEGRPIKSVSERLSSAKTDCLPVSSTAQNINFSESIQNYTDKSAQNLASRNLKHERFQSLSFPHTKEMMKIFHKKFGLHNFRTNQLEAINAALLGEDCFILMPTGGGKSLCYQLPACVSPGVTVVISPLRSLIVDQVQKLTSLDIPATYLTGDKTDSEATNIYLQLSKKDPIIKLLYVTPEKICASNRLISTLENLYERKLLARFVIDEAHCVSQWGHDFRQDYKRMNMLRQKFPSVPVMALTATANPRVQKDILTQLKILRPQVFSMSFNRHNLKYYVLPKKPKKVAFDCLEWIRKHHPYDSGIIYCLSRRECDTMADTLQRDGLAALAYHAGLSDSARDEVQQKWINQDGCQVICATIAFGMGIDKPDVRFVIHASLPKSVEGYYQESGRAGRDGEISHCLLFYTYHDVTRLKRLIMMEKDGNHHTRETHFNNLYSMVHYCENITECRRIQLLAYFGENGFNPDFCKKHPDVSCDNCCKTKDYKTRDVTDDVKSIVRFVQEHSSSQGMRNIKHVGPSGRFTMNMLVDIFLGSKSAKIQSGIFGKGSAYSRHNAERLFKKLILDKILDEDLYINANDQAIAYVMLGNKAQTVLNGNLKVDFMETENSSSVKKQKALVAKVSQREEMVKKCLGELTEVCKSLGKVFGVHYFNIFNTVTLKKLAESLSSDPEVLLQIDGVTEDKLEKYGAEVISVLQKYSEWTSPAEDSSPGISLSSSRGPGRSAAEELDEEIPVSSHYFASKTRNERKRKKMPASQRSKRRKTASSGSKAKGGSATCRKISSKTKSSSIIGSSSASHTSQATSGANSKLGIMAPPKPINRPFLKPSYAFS

For data set [2], the system named is PSNF5 cells (BLM-complemented GM08505-derived BS cells). Description: sister chromatid exchange frequency in BLM-complemented cells. Particulars: cells expressing BLM (PSNF5). The class given is cell-based, human.
Another data set deals with WRN (Homo sapiens, UniProt Q14191). Description: gel-based DNA unwinding assay, WRN. Particulars: from gel-based IC50 values. The class given is biochemical.
WRN, sequence (Q14191 whole entry): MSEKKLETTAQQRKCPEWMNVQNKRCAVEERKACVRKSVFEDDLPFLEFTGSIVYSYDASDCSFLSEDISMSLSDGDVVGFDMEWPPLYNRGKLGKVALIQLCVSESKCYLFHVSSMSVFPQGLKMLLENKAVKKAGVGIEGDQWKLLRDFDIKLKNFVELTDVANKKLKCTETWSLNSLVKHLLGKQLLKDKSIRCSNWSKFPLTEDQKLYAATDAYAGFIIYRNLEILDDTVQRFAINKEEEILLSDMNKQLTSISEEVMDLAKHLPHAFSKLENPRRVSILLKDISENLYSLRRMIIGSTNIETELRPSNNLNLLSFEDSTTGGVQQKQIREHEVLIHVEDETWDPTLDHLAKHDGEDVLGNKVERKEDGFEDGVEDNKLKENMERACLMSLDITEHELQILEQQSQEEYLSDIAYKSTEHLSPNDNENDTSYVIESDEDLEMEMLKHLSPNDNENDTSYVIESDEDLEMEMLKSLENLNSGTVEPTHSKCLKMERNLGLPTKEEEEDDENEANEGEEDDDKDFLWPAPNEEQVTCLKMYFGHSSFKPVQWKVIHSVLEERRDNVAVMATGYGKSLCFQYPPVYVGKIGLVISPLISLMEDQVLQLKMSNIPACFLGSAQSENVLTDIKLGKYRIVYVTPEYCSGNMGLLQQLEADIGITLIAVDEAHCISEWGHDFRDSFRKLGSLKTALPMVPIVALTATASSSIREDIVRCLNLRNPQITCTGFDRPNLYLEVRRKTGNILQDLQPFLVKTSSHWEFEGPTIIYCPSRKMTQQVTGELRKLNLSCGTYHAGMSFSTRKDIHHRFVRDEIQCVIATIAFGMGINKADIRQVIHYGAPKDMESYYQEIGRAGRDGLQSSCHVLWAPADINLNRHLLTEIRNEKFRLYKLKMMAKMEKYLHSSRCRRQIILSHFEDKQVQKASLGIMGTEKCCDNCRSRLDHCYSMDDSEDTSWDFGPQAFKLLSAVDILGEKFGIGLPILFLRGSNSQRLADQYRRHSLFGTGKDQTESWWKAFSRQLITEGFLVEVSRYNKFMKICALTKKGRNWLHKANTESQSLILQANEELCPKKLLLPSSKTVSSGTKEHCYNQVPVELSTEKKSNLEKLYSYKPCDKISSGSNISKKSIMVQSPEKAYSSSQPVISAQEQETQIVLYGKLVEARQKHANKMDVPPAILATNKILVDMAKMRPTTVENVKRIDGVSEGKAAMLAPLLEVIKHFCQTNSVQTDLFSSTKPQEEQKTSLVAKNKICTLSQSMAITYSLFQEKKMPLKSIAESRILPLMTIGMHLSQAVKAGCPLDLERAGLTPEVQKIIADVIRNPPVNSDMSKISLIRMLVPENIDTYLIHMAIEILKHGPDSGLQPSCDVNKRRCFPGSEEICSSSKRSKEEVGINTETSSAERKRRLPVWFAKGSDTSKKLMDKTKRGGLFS
Data set [3] concerns PSNG13 cells (BLM-defective GM08505-derived BS cells). Description: sister chromatid exchange frequency in BLM-defective cells. The class given is cell-based, human. The following applies: cells lacking BLM (PSNG13).
The target of a further data set is BLM (Homo sapiens, UniProt P54132). Description: fluorescence polarization analysis of BLM binding to single-stranded DNA.
BLM, sequence (P54132 whole entry): as the sequence (P54132 whole entry) above
A further data set deals with WRN helicase. The following applies: cited from earlier work.
For another data set, the system named is BLM-positive cells. The following applies: cited from earlier work.
For data set [4], the system named is sister chromatid exchanges. Particulars: cited from earlier work.

BLM helicase, sequence (P54132 whole entry): as above

For the compound `O=C(Nc1ccc(-n2ccnc2)c(F)c1)Nc1nnc(-c2ccncc2)s1` [Compound 35], the “IC50 (BLM)” value against BLM helicase was “good activity”.
Still for that read-out and setting: in the case of `O=C(Nc1ccc(Cl)c(Cl)c1)Nc1nnc(-c2ccncc2)o1` [Compound 6d] it was “loss of activity”; in that of `N#Cc1cc(NC(=O)Nc2nnc(-c3ccncc3)s2)ccc1-c1ccc[nH]1` [Compound 36], “good activity”.
The same measure, in the same setting: as for `O=C(Nc1ccc(Cl)cc1)Nc1nnc(-c2ccncc2)s1` [Compound 8], the entry is “drastic loss in activity”.
Still for that read-out and setting: in the case of `O=C(Nc1ccc(Cl)c(Cl)c1)Nc1nnc(-c2ccccc2)s1` [Compound 4a] it was “inactivity”.
With `N#Cc1cc(NC(=O)Nc2nnc(-c3ccncc3)s2)ccc1Cl` [Compound 10], in data set [1], the “solubility (in words)” value was “noticeably diminished aqueous/DMSO solubility; also recorded: diminished solubility compared with 33”. Further, the “improvement in potency when 3-Cl is replaced with cyano” value at BLM helicase (relative to compound 1, BLM gel-based IC50) came out at 4 fold.
As to `O=S(=O)(Cc1ccc(Cl)c(Cl)c1)Nc1nnc(-c2ccncc2)s1` [Compound 7e], on BLM helicase, the “IC50 (BLM)” value is “weakly active or inactive”.
Take `O=c1c(Nc2ccc(Cl)c(Cl)c2)c(Nc2nnc(-c3ccncc3)s2)c1=O` [Compound 7g]: the “solubility (in words)” value in [1] is “not improved over (1)”.
On to `O=C(Nc1ccc(Cl)c(Cl)c1)Nc1nnc(-c2ccccn2)s1` [Compound 4b], for which the “IC50 (BLM)” value on BLM helicase is “inactivity”.
On to `N#Cc1cc(NC(=O)Nc2nnc(-c3ccncc3)s2)ccc1-c1cn[nH]c1` [Compound 33], for which, on BLM ATPase activity (Lineweaver-Burk double reciprocal plot), the “mode of BLM inhibition” value was “non-ATP competitive BLM inhibitor”. In addition, the “effect on apparent Km of BLM ATPase activity” value on BLM ATPase activity (single-stranded oligonucleotide as DNA effector) was “does not affect the apparent Km value”. Also, in [2], the “induction of SCEs” value was “significant and dose-dependent induction of SCEs”. Also, the “selectivity for BLM over WRN” value on WRN is recorded as “greater than 6 fold”. For the same compound, the “induction of SCEs” value in data set [3] was “no further increase in SCEs”. Also, at BLM, the “displacement of DNA binding to BLM versus related DNA helicases” value is “selective displacement of DNA binding to BLM over related DNA helicases” and the “inhibition of BLM binding to single-stranded DNA” value is listed as “dose-dependent inhibition”. For the same compound, the “IC50 (BLM)” value against BLM helicase is on record as “comparable activity to the probe compound”.
Turning to `O=C(Cc1ccc2ccccc2c1)Nc1nnc(-c2ccncc2)s1` [Compound 7c], the “IC50 (BLM)” value at BLM helicase is “weakly active or inactive”.
As for `CCCOCN1C(=O)C=CC1=O` [NSC19630], in the data set on WRN helicase, the WRN helicase inhibition entry is listed as “small molecule inhibitor of WRN helicase”.
As for `O=C(Nc1nnc(-c2ccncc2)s1)Oc1ccc2ccccc2c1` [Compound 7d], the “IC50 (BLM)” value against BLM helicase was “weakly active or inactive”.
Still for that read-out and setting: as for `O=C(Nc1ccc(Cl)c(Cl)c1)Nc1ccc(-c2ccncc2)s1` [Compound 6a], the entry is “loss of activity”; as for `CN(C(=O)Nc1ccc2ccccc2c1)c1nnc(-c2ccncc2)s1` [Compound 7h], “complete loss of activity”.
With `N=C(Nc1ccc(Cl)c(Cl)c1)Nc1nnc(-c2ccncc2)s1` [Compound 7b], on BLM helicase, the “IC50 (BLM)” value is “weakly active or inactive”.
`O=C(Nc1ccc(F)c(C(F)(F)F)c1)Nc1nnc(-c2ccncc2)s1` [ML216]: in the data set on BLM-positive cells, the antiproliferative activity entry is recorded as “selective antiproliferative activity in BLM-positive cells”. Further, in data set [4], the “induction of sister chromatid exchanges” value is “induce sister chromatid exchanges”.
For the compound `O=C(Nc1ccccc1)Nc1nnc(-c2ccncc2)s1` [Compound 9], the “IC50 (BLM)” value on BLM helicase is “drastic loss in activity”.
Same read-out and setting: as for `N#C/N=C(/Nc1ccc(F)c(C(F)(F)F)c1)Nc1nnc(-c2ccncc2)s1` [Compound 7f], the entry is “weakly active or inactive”.
On to `O=C(Nc1ccc(Cl)c(Cl)c1)Nc1ncc(-c2ccncc2)s1` [Compound 6c], for which the “IC50 (BLM)” value at BLM helicase is “completely inactive”.
On to `N#Cc1ccc(NC(=O)Nc2nnc(-c3ccncc3)s2)cc1Br` [Compound 24], for which the “solubility (in words)” value in data set [1] is listed as “noticeably diminished aqueous/DMSO solubility”.
Same read-out and setting: in the case of `N#Cc1cc(NC(=O)Nc2nnc(-c3ccncc3)s2)ccc1Br` [Compound 23] it was “noticeably diminished aqueous/DMSO solubility”.
